This passage reports IC50 results from PubChem BioAssay AID602423 (Sanford-Burnham Center for Chemical Genomics, 2012).

For orientation: pIC50 means −log10 of the IC50, conventionally taken in molar units. In general, IC50 refers to the concentration at which inhibition is half-maximal.

pIC50: −log10 of the molar value. Active and inactive are the calls of the source.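 The calls were made as follows: active = IC50 at or below 20 µM; inactive = the rest.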

This experiment addresses glucose-6-phosphate dehydrogenase-6-phosphogluconolactonase (PfGluPho), Plasmodium falciparum 3D7. Briefly: PfGluPho enzyme inhibitors, SAR follow-up, biochemical, fluorescence intensity, dose response, set 4 (AID 602423). Particulars: recombinant PfGluPho, resazurin-diaphorase NADPH fluorescence. The method, boiled down: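 System: PfGluPho, the glucose-6-phosphate dehydrogenase of Plasmodium falciparum. Quantity: enzyme 0.05 µg/mL. Benchmarks: low control wells lacking glucose-6-phosphate substrate. Also added: G6P 20 µM, NADP 3 µM. Compound dosing: dose-response series. Technique: coupled fluorescence, Ex 530/Em 590 nm. Schedule: enzyme reaction 2 h at room temperature in darkness.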
Background: Alamar Blue is a resazurin reagent that responds to reducing activity.
With `CCN1CCC[C@@H]1CNC(=O)c1ccc2c(c1)NC(=O)c1cccc(C)c1S2`, the pIC50 was 6.73. On to `CCCCCCN1CCCC1CNC(=O)c1ccc2c(c1)NC(=O)c1ccccc1S2` (configuration not stated), for which the IC50 entry is “inactive”. Regarding `CCCN1CCCCC1CNC(=O)c1ccc2c(c1)NC(=O)c1ccccc1S2` (configuration not stated), the IC50 entry was “inactive”.

Take `O=C(NCC1CCCCN1)c1ccc2c(c1)NC(=O)c1ccccc1S2` (configuration not stated): the IC50 entry is “inactive”. The same measure, in the same setting: for `CCN1CCC[C@@H]1CNC(=O)c1ccc2c(c1)NC(=O)c1cc(C)ccc1S2` the value was “inactive”; for `CN1CCC(NC(=O)c2ccc3c(c2)NC(=O)c2ccccc2S3)C1` (configuration not stated), > 80 µM (inactive); for `CN1CCCC1CNC(=O)c1ccc2c(c1)NC(=O)c1ccccc1S2` (configuration not stated), “inactive”. Consider `CCN1CCC[C@@H]1CNC(=O)c1ccc2c(c1)NC(=O)c1cc(F)ccc1S2`, for which the IC50 entry is “inactive”.

As to `CCN1CCC[C@@H]1CNC(=O)c1ccc2c(c1)NC(=O)c1ccccc1N2`, the IC50 was > 80 µM (inactive). Still for that read-out and setting: for `CCN1CCC(NC(=O)c2ccc3c(c2)NC(=O)c2ccccc2S3)C1` (configuration not stated) the value was “inactive”; for `CCCN1CCC(NC(=O)c2ccc3c(c2)NC(=O)c2ccccc2S3)C1` (configuration not stated), “inactive”. `CN1CCCCC1CNC(=O)c1ccc2c(c1)NC(=O)c1ccccc1S2` (configuration not stated): the IC50 entry was “inactive”. With `O=C(NC[C@H]1CCCN1)c1ccc2c(c1)NC(=O)c1ccccc1S2`, the IC50 entry is “inactive”. For `CCCN1CCC[C@@H]1CNC(=O)c1ccc2c(c1)NC(=O)c1ccccc1S2`, the pIC50 is 4.82. On to `CCCCN1CCCC1CNC(=O)c1ccc2c(c1)NC(=O)c1ccccc1S2` (configuration not stated), for which the negative logarithm of the IC50 (pIC50) is 4.70.

For `CCN1CCC[C@@H]1CNC(=O)c1ccc2c(c1)NC(=O)c1ccc(F)cc1S2`, the pIC50 was 5.53. In the case of `CCN1CCCCC1CNC(=O)c1ccc2c(c1)NC(=O)c1ccccc1S2` (configuration not stated), the IC50 is > 80 µM (inactive).
